The results in this text go back to ChEMBL document CHEMBL1139386, “Discovery of novel CB2 receptor ligands by a pharmacophore-based virtual screening workflow” (J Med Chem, 2009).

Assay [1] can be described thus: Selectivity ratio of Ki for CB1 receptor to Ki for CB2 receptor.
The target of assay [2] is T1, Cannabinoid receptor 1 (Homo sapiens, UniProt P21554). In words: Binding affinity to CB1 receptor.
Assay [3] deals with T2, Cannabinoid receptor 2 (Homo sapiens, UniProt P34972). In words: Binding affinity to CB2 receptor.
The species named for assay [4] is Homo sapiens. In words: Selectivity ratio of Ki for human CB1 receptor to Ki for human CB2 receptor. The gist of the method: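 Ki ratio from radioligand displacement on membranes overexpressing human CB1 (7.16 µg, 0.39 nM radioligand) or CB2 (3.8 µg, 0.11 nM radioligand). Incubation 90 min at 30 °C in Tris/EGTA/MgCl2/BSA buffer, pH 7.4, then GF/C filtration and scintillation counting; nonspecific binding with 10 µM reference ligand. IC50 from Hill plots; three independent experiments in triplicate.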

The target of assay [5] is T2, Cannabinoid receptor 2. The assay can be described thus: Displacement of [3H]CP-55940 from human recombinant CB2 receptor. The gist of the method: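 Membranes from cells recombinantly overexpressing CB2 (Bmax 4.7 pmol/mg protein), 3.8 µg, in binding buffer (50 mM Tris-HCl, 2.5 mM EGTA, 5 mM MgCl2, 0.5 mg/mL fatty-acid-free BSA, pH 7.4) with 0.11 nM radioligand. Compounds were tested at varying concentrations, with nonspecific binding defined by 10 µM reference ligand. Incubation was 90 min at 30 °C, followed by PEI-soaked GF/C filtration and scintillation counting. Data were normalized and Hill-linearized to give IC50 and Ki (three experiments, triplicate).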

The target in assay [6] is T1, Cannabinoid receptor 1. The assay can be described thus: Displacement of [3H]CP-55940 from human recombinant CB1 receptor. On the technique in general: Loss of bound radioactivity is the signal in a displacement assay; it reports binding, not function.
Assay [7] has as its target T2, Cannabinoid receptor 2. In words: Agonist activity at human CB2 receptor expressed in CHO-K1 cells assessed as forskolin-stimulated cAMP release. It is filed as functional, cell-based. As to conditions: filed as partial agonist. The gist of the method: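 CHO-K1 cells expressing hCB2, plated at 3×10^5 cells/mL overnight, were preincubated 10 min in supplement-free RPMI 1640 with 500 µM IBMX. Test compounds were added at several concentrations for 30 min at 37 °C, then 20 µM forskolin for a further 30 min at 37 °C. Intracellular cAMP was read by EFC chemiluminescence, with a high-affinity CB ligand as positive control.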

T1 sequence (P21554 whole entry): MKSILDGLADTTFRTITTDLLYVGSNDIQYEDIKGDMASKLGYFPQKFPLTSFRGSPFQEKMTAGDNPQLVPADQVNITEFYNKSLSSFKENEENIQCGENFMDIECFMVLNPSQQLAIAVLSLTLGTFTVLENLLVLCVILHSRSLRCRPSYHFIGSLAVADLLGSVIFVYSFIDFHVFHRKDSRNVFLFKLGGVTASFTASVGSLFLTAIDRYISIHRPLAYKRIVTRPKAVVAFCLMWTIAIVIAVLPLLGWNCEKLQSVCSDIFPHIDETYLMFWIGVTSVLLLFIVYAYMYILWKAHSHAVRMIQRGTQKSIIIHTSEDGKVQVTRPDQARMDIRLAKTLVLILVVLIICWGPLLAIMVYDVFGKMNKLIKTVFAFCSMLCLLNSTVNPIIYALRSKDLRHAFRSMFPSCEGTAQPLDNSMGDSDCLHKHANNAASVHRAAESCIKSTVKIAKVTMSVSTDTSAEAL
T2 sequence (P34972 whole entry): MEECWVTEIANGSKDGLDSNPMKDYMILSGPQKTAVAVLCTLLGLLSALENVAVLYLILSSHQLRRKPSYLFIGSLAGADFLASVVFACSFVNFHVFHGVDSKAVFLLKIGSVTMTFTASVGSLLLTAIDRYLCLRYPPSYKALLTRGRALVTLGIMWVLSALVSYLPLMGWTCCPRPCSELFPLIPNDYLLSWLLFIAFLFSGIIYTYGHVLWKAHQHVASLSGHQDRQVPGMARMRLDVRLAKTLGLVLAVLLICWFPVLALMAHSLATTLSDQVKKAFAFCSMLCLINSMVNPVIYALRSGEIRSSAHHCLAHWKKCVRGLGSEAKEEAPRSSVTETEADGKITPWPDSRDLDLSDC

On to `COc1ccc2c(c1)c(CCN1CCOCC1)c(C)n2C(=O)c1cccc(Cl)c1Cl`, for which, in assay [1], the Ratio Ki was found to be 160.

For orientation: Ki means a dissociation constant, usually derived from enzyme kinetics or from competition with a known ligand. With `CCCCCn1cc(C(=O)c2cc3ccccc3cc2OC)c2ccccc21`, the Ratio Ki in assay [1] stood at 53. For the same compound, the Ki in assay [2] was 381 nM; in assay [3], 7.2 nM.

Regarding `CCCC(C)(C)c1ccc2c(c1)OC(C)(C)[C@@H]1CC=C(C)C[C@@H]21`, the Ratio Ki in assay [1] amounted to 199; in assay [4], 35. The Ki in assay [5] stood at 0.023 nM; in assay [2], 677 nM; in assay [6], 0.797 nM; in assay [3], 3.4 nM.

As to `CCCCCCc1cc(O)c2c(c1)OC(C)(C)C1=C2CCN(C)C1`, in assay [4], the Ratio Ki is over 27. The Activity result in assay [7] is “Partial agonist”. Also, the inhibition constant Ki in assay [5] is 1.78 nM; in assay [6], over 50 nM.

Consider `CCCCCCC(C)(C)c1cc(O)c2c(c1)oc(=O)c1ccc(O)cc12`, for which the Ratio Ki in assay [4] is 488. For the same compound, the results for the Ki in assay [5] and in assay [6] were 0.82 nM and 400 nM, respectively.

Regarding `CN1CCCC[C@@H]1Cn1cc(C(=O)c2cc([N+](=O)[O-])ccc2I)c2ccccc21`, the Ratio Ki in assay [1] was found to be 331. In addition, the figures for the Ki in assay [2] and in assay [3] were 5000 nM and 15.1 nM, respectively.

`CCCCCCC(C)(C)c1cc(OC)c([C@@]2(O)CCC[C@@H](C)C2)c(OC)c1`: the Ratio Ki in assay [4] worked out at 220. For the same compound, the Ki in assay [5] stood at 23 nM; in assay [6], 5060 nM.

For `CCCCSc1nc2c(c(=O)n1CCc1ccccc1)C1(CCCC1)Cc1ccccc1-2`, in assay [4], the Ratio Ki was over 2. In addition, the Ki is under 25 nM in assay [5] and over 50 nM in assay [6].

The term EC50 denotes the concentration needed to bring the measured effect to its halfway point. With `O=C(NCC1CCOCC1)c1cnc(Nc2ccc(Cl)cc2Cl)nc1C(F)(F)F` [GW842166X], the Ratio Ki in assay [4] was over 600. In addition, the EC50 in assay [6] was over 30000 nM.

Consider `CCOc1ccc(N(CC(=O)N[C@@H](C)CC)S(=O)(=O)c2ccc(Br)cc2)cc1`, for which the Ratio Ki in assay [4] is over 2. The values for the Ki in assay [5] and in assay [6] were under 25 nM and over 50 nM, respectively.

As for `CCCCCN(CCCCC)C(=O)c1ccccc1C(=O)Nc1ccc(Br)cc1`, the Ratio Ki in assay [4] was over 2. In addition, the inhibition constant (Ki) in assay [5] is under 25 nM; in assay [6], over 50 nM.

In turn, `CCCCCCC(C)(C)c1cc(OC)c([C@H]2C=C(CO)[C@@H]3C[C@H]2C3(C)C)c(OC)c1` yielded a Ki in assay [2] of 10000 nM.

As to `COc1ccc(OC)c(N(CC(=O)NCc2ccncc2)S(=O)(=O)c2ccc(C)cc2)c1`, the Ratio Ki in assay [4] is over 37. The Ki was 1.35 nM in assay [5] and over 50 nM in assay [6].

In the case of `CCCN1Cc2c(n(S(=O)(=O)CC)c3ccc(C(=O)N4CCC(C)CC4)cc23)C1`, the Ratio Ki in assay [4] was 54.

Consider `CCCn1c(C)c(C(=O)c2cccc3cc(OC)ccc23)c2ccccc21`, for which, in assay [4], the Ratio Ki was over 333. Also, the inhibition constant Ki in assay [6] is over 10000 nM.

Turning to `COc1ccc2c(c1)c(CN1CCOCC1)c(C)n2C(=O)c1cccc(Cl)c1Cl`, the Ratio Ki in assay [4] is 153.

Turning to `COc1ccc2c(c1)c(CC(=O)N1CCOCC1)c(C)n2C(=O)c1cccc(Cl)c1Cl`, the Ratio Ki in assay [4] turned out to be 146.

In the case of `CCCCCn1c(C)c(C(=O)c2c(OC)ccc3ccccc23)c2ccccc21`, the Ratio Ki in assay [4] amounted to 34. Also, the Ki in assay [6] worked out at 1380 nM.

Turning to `CCCCCCC(C)(C)c1cc(OC)c(C2(O)CCOCC2)c(OC)c1`, the Ratio Ki in assay [4] is over 29. Moreover, the results for the inhibition constant (Ki) in assay [5] and in assay [6] were 342 nM and over 10000 nM, respectively.

On to `CCCCCC(C)(C)c1cc(OC)c2c(c1)OC(C)(C)[C@@H]1CCC(C)=C[C@@H]21`, for which the Ratio Ki in assay [4] worked out at 174.

`CCS(=O)(=O)n1c2c(c3cc(C(=O)N4CCC(OC)CC4)ccc31)CN(C1CCCC1)C2`: the Ratio Ki in assay [4] is 77.

As for `CC1CCN(C(=O)c2ccc3c(c2)c2c(n3S(C)(=O)=O)CN(C3CCCC3)C2)CC1`, in assay [4], the Ratio Ki was 35.

As for `Cc1cccc(-c2nnc(SCC(=O)NC3CCCCC3)n2Cc2ccccc2)c1`, the Ratio Ki in assay [4] is over 2. Also, the Ki in assay [5] is under 25 nM; in assay [6], over 50 nM.

Regarding `CC(=O)n1c2c(c3cc(C(=O)N4CCC(C)CC4)ccc31)CN(C1CCCC1)C2`, the Ratio Ki in assay [4] came out at 26.

For the compound `CCc1ccccc1NC(=O)CSc1nnc(-c2ccccc2OC)n1-c1ccccc1`, the Ratio Ki in assay [4] is over 23. Also, the inhibition constant (Ki) in assay [5] was 2.1 nM; in assay [6], over 50 nM.

As for `CCCn1cc(C(=O)c2ccc(C)c3ccccc23)c2ccccc21`, the Ratio Ki in assay [4] was 173. Also, the Ki in assay [6] came out at 1050 nM.
